Reference: ChEMBL document CHEMBL2331200, “Synthesis and bioevaluation of [(18)F]4-fluoro-m-hydroxyphenethylguanidine ([(18)F]4F-MHPG): a novel radiotracer for quantitative PET studies of cardiac sympathetic innervation” (Bioorg Med Chem Lett, 2013)

What was measured:
[1] = Biodistribution in iv dosed rhesus monkey liver; assay type: ADME, organism-based, Macaca mulatta; settings: in vivo
Outline: (§1)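 Dynamic PET imaging of a single nonhuman primate after injection of the 18F tracer. Regional heart, liver and lung activity was read from the images. Heart-to-blood activity ratios were taken at 80–90 min post-injection.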

[2] = Biodistribution in iv dosed rhesus monkey heart; assay type: ADME, organism-based, Macaca mulatta; settings: in vivo; outline: as §1
[3] = Biodistribution in iv dosed rhesus monkey lungs; assay type: ADME, organism-based, Macaca mulatta, Lung; settings: in vivo; outline: as §1
[4] = Biodistribution in iv dosed rhesus monkey left ventricle; assay type: ADME, organism-based, Macaca mulatta, Heart left ventricle; settings: in vivo; outline: as §1
Heart = test: Drug uptake in rat heart assessed as neuronal uptake rate per gram of wet weight after 10 mins constant infusion measured up to 140 mins; assay type: ADME, tissue-based; settings: ex_vivo
Outline: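 Isolated working rat heart with uptake-2 blocked by 54 μM corticosterone in the perfusion buffer. Radiotracer was infused for 10 min at constant perfusate concentration to give the neuronal uptake rate Kup (ml/min/g wet).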

Drug uptake [2]	Drug uptake [3]	Drug uptake [4]	SMILES	Drug uptake [1]	Drug uptake (Heart) [mL/min/g]
			C[C@H](N[11CH3])[C@H](O)c1cccc(O)c1	Active	
Active	Not Active	Active	N=C(N)NCCc1ccc([18F])c(O)c1	Active	
			N=C(N)NCc1ccc([18F])cc1		1.2
			N=C(N)NCc1cccc([123I])c1 [IOBENGUANE I 123]	Active	
